Test results from ChEMBL document CHEMBL1142606, “Antibiotic bisanthraquinones produced by a streptomycete isolated from a cyanobacterium associated with Ecteinascidia turbinata” (J Nat Prod, 2006).

Assays:
[1] = system: Enterococcus faecalis; assay: Antibacterial activity against vancomycin-resistant Enterococcus faecalis ATCC 51299 after 18 hrs by broth dilution assay; format: functional, organism-based; settings: ATCC 51299, 18 h
Summary of the method: (§1)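 Broth dilution; MRSA ATCC 43300 in trypticase soy medium, VRE ATCC 51299 in brain heart infusion medium. Cultures grown 14 h on rotary shaker at 38 °C, diluted to A600 0.04-0.06, then further 10-fold, dispensed to microtiter wells. Compounds tested in dilution series, ten replicates each; growth read as A600 after 18 h; IC50 reported.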

[2] = system: Staphylococcus aureus; assay: Antibacterial activity against methicillin-resistant Staphylococcus aureus ATCC 43300 after 18 hrs by broth dilution assay; format: functional, organism-based; settings: ATCC 43300, 18 h; summary of the method: as §1
[3] = Cytotoxicity against human HCT 116 cells; format: functional, cell-based

CC1=CC(O)=C2C(=O)c3c(O)cccc3[C@@]34Oc5c(ccc6c5C(=O)c5c(O)cc(C)cc5C6=O)C23[C@@H]1[C@H](C)O4 (stereo partly specified)
IC50 [1]: 130 µM
IC50 [2]: 31 µM
IC50 [3]: 6.6 µM

Cc1cc(O)c2c(c1)C(=O)c1ccc3c(c1C2=O)O[C@@]12O[C@@H](C)[C@H]4C31C(=C(O)C[C@@]4(C)O)C(=O)c1c(O)cccc12 (stereo partly specified)
IC50 [1]: 2 µM
IC50 [2]: 0.15 µM
IC50 [3]: 3.3 µM

Cc1cc(O)c2c(c1)C(=O)c1ccc3c(c1C2=O)O[C@@]12O[C@@H](C)[C@@]4(O)C31C(=C(O)C[C@@]4(C)O)C(=O)c1c(O)cccc12 (stereo partly specified)
IC50 [1]: 12 µM
IC50 [2]: 0.36 µM
IC50 [3]: 5.6 µM

CN(C)[C@@H]1C(O)=C(C(N)=O)C(=O)[C@@]2(O)C(O)=C3C(=O)c4c(O)cccc4[C@@](C)(O)[C@H]3C[C@@H]12 [TETRACYCLINE]
IC50 [1]: 0.7 µg/mL
IC50 [2]: 0.2 µg/mL
